# A selection: hits, their analogues and other compounds. The true share with any hit is near 1.3%.
# Biofilm kill mix: mixtures killing C. albicans biofilm; C. albicans biofilm persisters + clotrimazole, fluorescence viability; primary screen in compound mixtures of four per well; inhibition, % at 7.6 µM; 120,000 compounds, 0.02% hits; AID 1242;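 active means inhibition above 30.3% in the primary screen of four-compound pools, then above 30% when the compound was retested; inconclusive means passed the primary limit but could not be retested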;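 further: compounds exposed to preformed 24 h biofilms for 48 h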
#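 Test system: C. albicans CAF4-2 wild-type biofilms; buffer or medium: RPMI/MOPS medium, pH 7.0; schedule: 24 h biofilm formation, then 48 h compound exposure, 37 °C; detection: Alamar Blue fluorescence; measure: percent inhibition of biofilm viability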
# S1P4 antag: blocks the human S1P4 receptor | O95977 | S1P4-expressing cells, antagonist mode, reporter read-out | inhibition, % at 4.98 µM | 220,000 compounds, 0.26% hits; in the data active means inhibition above about 29%
# Target sequence (O95977 whole entry, looked up): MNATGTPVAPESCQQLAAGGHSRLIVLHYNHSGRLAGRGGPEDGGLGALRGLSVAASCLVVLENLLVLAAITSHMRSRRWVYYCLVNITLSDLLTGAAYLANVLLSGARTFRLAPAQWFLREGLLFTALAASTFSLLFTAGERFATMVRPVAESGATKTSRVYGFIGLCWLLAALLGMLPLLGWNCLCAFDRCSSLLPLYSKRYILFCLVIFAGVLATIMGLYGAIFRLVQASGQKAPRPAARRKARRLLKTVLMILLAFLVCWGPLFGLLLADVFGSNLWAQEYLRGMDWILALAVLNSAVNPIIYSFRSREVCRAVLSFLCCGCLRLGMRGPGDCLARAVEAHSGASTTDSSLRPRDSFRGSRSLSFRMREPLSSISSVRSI
# Dynein cargo inh: dynein cargo transport inhibition | 3617.4 mouse cells, GR-EGFP nuclear translocation imaging; test concentration mostly 20 µM; stimulated with dexamethasone, 1 µM; hits give low values | 220,000 compounds, 0.47% hits | z-score, hits read low;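 active means plate z-score of nuclear minus cytoplasmic receptor signal below a set negative limit, without overly bright fluorescence or cell loss, cut at about -3.5 in these data, passing the limit was not always enough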;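 further: z-score of nuclear minus cytoplasmic ring GR-EGFP intensity difference per well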
#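 Schedule: 48 h induction, then 1 h compound, then 30 min agonist, 37 °C. Buffer or medium: tetracycline-free induction medium containing charcoal-stripped FBS. Reagent: 1.0 µM final dexamethasone stimulus. Evaluation: nuclear versus cytoplasmic GR-EGFP signal, averaged per well. Signal: high-content fluorescence imaging after fixation.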
# TbHK1 inh: T. brucei hexokinase 1 inhibition; inhibition, % at 10 µM; 220,000 compounds, 0.11% hits; recombinant TbHK1, G6PDH-coupled NADH A340;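 active means inhibition of 50% or more in the single-dose primary screen; inactive means inhibition below 50%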
# S1P4 ag: activates the human S1P4 receptor; O95977; S1P4-expressing cell line, agonist reporter assay; activation, % at 4.98 µM; 220,000 compounds, 0.35% hits; AID 1509; in the data active means activation above about 11%
# S1P3 antagonist: blocks the human S1P3 receptor. Q99500. CHO S1P3 NFAT-BLA reporter, FRET fluorescence, antagonist mode. inhibition, % at 4.98 µM. 170,000 compounds, 0.27% hits. AID 485;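 active means inhibition above the plate cutoff, the mean inhibition of test wells on that plate plus 3 SD, cut at about 28% in these data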;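 further: cells challenged with S1P at its EC80 of 0.8 µM; blue over green emission ratio from cleaved BLA substrate after 4 h stimulation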
# Dynein inh conf: dynein cargo transport inhibition, confirmation; 3617.4 GR-EGFP nuclear translocation imaging, dexamethasone-induced; 1,000 compounds, 69% hits; calls only at 20 µM; AID 463116; shares compounds with Dynein cargo inh;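 active means inhibition of receptor movement into the nucleus at or above a set limit in both runs, with normal cell brightness and cell count; inconclusive means limit reached in only one run, brightness and count normal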;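 further: dexamethasone at 1 µM final in well for 30 min; nuclear minus cytoplasmic GR-EGFP mean intensity difference in channel 2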
# Numbers stand for hits; i = inactive; ? = inconclusive; nt = not tested or not shown; + = active, no number.
SMILES,Biofilm kill mix,S1P4 antag,Dynein cargo inh,TbHK1 inh,S1P4 ag,S1P3 antagonist,Dynein inh conf
O=C(Oc1ccccc1)c1cccc(COC(=O)c2cnccn2)c1,nt,i,i,i,i,i,i
O=C(CCC(=O)Nc1ccc(Cl)cc1Cl)N/N=C/c1ccc([N+](=O)[O-])o1,i,i,-5.2,i,i,i,+
CC1=NN(c2ccccc2)C(=O)/C1=C/C=C/c1ccccc1,i,i,-5.8,i,i,i,+
CCCCCCC1CCC(C(=O)N2CCOCC2)CC1 (stereo not given),i,i,i,i,i,i,nt
O=C(CSC1=Nc2ccccc2C2CC=NN12)Nc1ccc2c(c1)OCO2 (stereo not given),i,i,-3.7,i,i,i,+
CN(Cc1cc(=O)n2ccsc2n1)c1ccccc1,i,i,i,i,i,i,nt
N#CC(C#N)=C1C=CC=CN1/C(=C\c1ccccc1)C(=O)c1cccs1,i,i,i,i,i,i,nt
CCOC(=O)C1=C(CBr)NC(=O)NC1C (stereo not given),i,i,i,i,i,i,nt
COC(=O)C1=C(C)N(CCC2=CCCCC2)C(=O)C1,nt,i,-4.1,i,i,i,i
CCOC(=O)C(=Cc1ccc(F)cc1)C(=O)OCC,nt,i,-5.2,i,i,nt,+
Cn1c(/C=C(\C#N)C(N)=S)ccc1-c1ccc(Br)cc1,i,i,i,i,i,i,nt
Cc1onc(-c2c(Cl)cccc2Cl)c1-c1nc2cc(Cl)ccc2c(=O)o1,i,i,-4.1,i,i,i,+
COC(=O)[C@@]1(Cc2ccc(OC)cc2)[C@H]2c3cc(C(=O)N(C)C)n(C[C@H](O)CO)c3C[C@H]2CN1C(=O)c1ccccc1,i,i,i,i,i,i,nt
Cc1ccc(-c2csc3ncnc(SCc4ccc(C(=O)O)cc4)c23)cc1,i,i,i,i,i,i,nt
N#CC12COC3(CCCCC3C1(C#N)C#N)OC2=N (stereo not given),i,i,-5,i,i,i,+
COc1ccc(/C=C/C(=O)Nc2cc(C)on2)cc1,i,i,i,i,i,i,nt
C[C@@H]1C[C@@H]2OC(=O)[C@]3(C)[C@H]2[C@@H](OC3(C)O)[C@]2(C)C(=O)C=C[C@H]12 (stereo not given in full),i,nt,i,i,nt,nt,nt
CCOC(=O)CSC1=NC(=O)/C(=C\c2ccc(Cl)cc2)S1,nt,i,-4.1,i,i,nt,i
CCC(C)(C)C1CCc2[nH]nc(C(=O)N/N=C(\C)c3ccco3)c2C1 (stereo not given),i,i,-3.8,i,i,i,i
COCCN(C(=O)CCl)C(C(=O)NC1CCCCC1)c1ccccc1C (stereo not given),i,i,-4.4,i,i,i,+
COc1ccc2[nH]c(C(=O)Nc3ccc4c(c3)OCO4)cc2c1,i,i,i,i,i,i,nt
CN(C)C(=O)c1ccc(-n2cccn2)nc1,i,i,i,i,i,i,nt
COCCOC(=O)c1[nH]c2c(c1C)C(=O)CC(c1ccco1)C2 (stereo not given),nt,i,i,i,i,i,nt
COc1cc(/C=C/[N+](=O)[O-])ccc1OCc1cccc(C(=O)O)c1,i,i,-3.6,i,i,i,+
Nc1ccc2c3c(cccc13)C(=O)N(c1ccccc1)C2=O,i,i,-5,i,i,i,+
SMILES,Biofilm kill mix,S1P4 antag,Dynein cargo inh,TbHK1 inh,S1P4 ag,S1P3 antagonist,Dynein inh conf
Cc1ccc(SC(=O)c2c([N+](=O)[O-])c(C)nn2C)cc1,i,i,-4.2,i,i,i,+
CCOc1cc(CNc2ncn[nH]2)ccc1OCC(=O)NC(C)(C)C,i,i,i,i,i,i,nt
CC1(C)CC(=O)C(C2C3=C(CC(C)(C)CC3=O)Oc3ccccc32)C(=O)C1 (stereo not given),i,i,i,i,i,i,nt
O=C(NCc1cccnc1)/C(=C\c1ccc(-c2cccc(Cl)c2)o1)S(=O)(=O)c1ccccc1,i,i,-4.3,i,i,i,+
Cc1nnc(N/N=C/C(C)c2ccccc2)[nH]c1=O (stereo not given),i,i,i,i,i,i,nt
Cc1n[nH]c(C)c1N1C(=O)c2cccc3cc(Br)cc(c23)C1=O,nt,i,i,i,i,nt,nt
N#C/C(=C\c1ccccc1)C(=O)N(c1ccccn1)C1CCCCC1,i,i,-3.9,i,i,i,i
O=c1c(C(c2nnnn2C2CCCCC2)N2CCCCC2)coc2ccc(Cl)cc12 (stereo not given),nt,i,-4,i,i,i,+
CC1(C)CC(=O)C2=C(C1)Oc1nc3ccccc3cc1C2C(C#N)C#N (stereo not given),nt,i,-4.4,i,i,nt,+
O=[N+]([O-])c1ccc(O)c2cccnc12,i,i,i,i,i,i,nt
C=CCNC(=O)c1c(Br)cnn1-c1ccc(C)cc1,i,i,i,i,i,i,nt
CN(Cc1ccon1)Cc1cn(C)nc1-c1cccc(Cl)c1,i,i,i,i,i,i,nt
Cc1ccc2[nH]c(=O)c(CN(CCCO)S(=O)(=O)c3c(C)ccc4nsnc34)cc2c1,nt,i,-5.9,i,i,i,i
CCCN1CCC(=NNc2ccc(C(=O)O)cc2)CC1,i,i,i,i,i,i,nt
Cc1ncc(CCl)c2c1OC(C)(C)OC2,i,i,-4.4,i,i,nt,i
O=C1c2cc([N+](=O)[O-])cc3cc([N+](=O)[O-])cc(c23)C(=O)N1c1ccccn1,i,i,-3.5,i,i,i,i
S=C(c1ccc(N2CCCC2)c(Br)c1)N1CCCCC1,i,i,i,i,i,i,nt
COc1cccc2cc(C(=O)C3=C(O)C(=O)N(CCN(C)C)C3c3ccc(Cl)cc3)oc12 (stereo not given),i,i,i,i,i,i,nt
CCOC(=O)C(=Cc1ccc(-n2ccnc2)cc1)C(=O)OCC,i,i,-5.6,i,i,i,+
CC(=O)Nc1cccc(NC(=O)CSc2nnnn2C(C)C)c1,nt,i,i,i,i,i,nt
O=C(Nc1ccc2c(c1)OCO2)N1CCOCC1,nt,i,i,i,i,i,nt
Oc1[nH]c(N=C2N=c3ccccc3=N2)c2ccccc12,i,i,i,i,i,i,nt
Cc1cc(C)nc(Sc2ncnc(N)c2[N+](=O)[O-])n1,i,i,-5.4,i,i,i,?
COC(=O)C(=Cc1ccccc1[N+](=O)[O-])C(=O)OC,i,i,-5.4,i,i,i,+
CCCN1C(=O)/C(=C/c2c(NCCCOC(C)C)nc3c(C)cccn3c2=O)SC1=S,nt,i,i,i,i,nt,?
COc1cnc(SC)nc1Nc1ccc(C#N)cc1,i,i,i,i,i,i,nt
Cc1ccc(C2=NOC(=O)/C2=C\C=C\c2ccccc2)cc1,i,i,-5.6,i,i,i,+
Cc1cccn2c(=O)c3cc(C#N)c(=NC(=O)c4cccs4)n(CCCOC(C)C)c3nc12,i,i,i,i,i,i,nt

# Source: PubChem
